Laboratory results reported in paper PMC7042484 (Redox Biology, 2020).

Legend:
human NOX2 = target: T1, human NOX2 (Homo sapiens, UniProt P04839); assay: Initial evaluation on NOX2 membrane preparations; format: biochemical
T1 sequence (P04839 2-570 limits assumed): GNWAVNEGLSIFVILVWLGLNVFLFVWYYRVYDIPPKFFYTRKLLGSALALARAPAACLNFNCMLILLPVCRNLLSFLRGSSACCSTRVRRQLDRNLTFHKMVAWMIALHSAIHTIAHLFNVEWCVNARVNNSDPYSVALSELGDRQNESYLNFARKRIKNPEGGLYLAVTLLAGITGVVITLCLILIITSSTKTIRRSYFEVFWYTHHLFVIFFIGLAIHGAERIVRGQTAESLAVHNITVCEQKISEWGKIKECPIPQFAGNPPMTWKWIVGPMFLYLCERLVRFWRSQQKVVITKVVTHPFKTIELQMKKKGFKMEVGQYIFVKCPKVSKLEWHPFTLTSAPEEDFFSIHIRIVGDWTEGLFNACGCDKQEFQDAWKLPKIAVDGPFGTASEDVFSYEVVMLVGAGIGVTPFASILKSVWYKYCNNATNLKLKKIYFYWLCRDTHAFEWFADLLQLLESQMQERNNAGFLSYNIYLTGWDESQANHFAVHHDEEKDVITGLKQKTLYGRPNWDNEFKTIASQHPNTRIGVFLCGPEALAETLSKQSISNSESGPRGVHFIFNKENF
T1 sequence (P13498 2-195 partner limits assumed): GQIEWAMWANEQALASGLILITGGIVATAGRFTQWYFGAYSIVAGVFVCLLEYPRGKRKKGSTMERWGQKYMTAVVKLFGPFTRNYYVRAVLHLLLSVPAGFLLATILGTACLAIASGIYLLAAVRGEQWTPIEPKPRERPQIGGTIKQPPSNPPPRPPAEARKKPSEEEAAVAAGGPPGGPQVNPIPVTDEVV

human NOX4 = target: T2, human NOX4 (Homo sapiens, UniProt Q9NPH5); assay: Initial evaluation on NOX4 membrane preparations; format: biochemical
T2 sequence (Q9NPH5 1-578): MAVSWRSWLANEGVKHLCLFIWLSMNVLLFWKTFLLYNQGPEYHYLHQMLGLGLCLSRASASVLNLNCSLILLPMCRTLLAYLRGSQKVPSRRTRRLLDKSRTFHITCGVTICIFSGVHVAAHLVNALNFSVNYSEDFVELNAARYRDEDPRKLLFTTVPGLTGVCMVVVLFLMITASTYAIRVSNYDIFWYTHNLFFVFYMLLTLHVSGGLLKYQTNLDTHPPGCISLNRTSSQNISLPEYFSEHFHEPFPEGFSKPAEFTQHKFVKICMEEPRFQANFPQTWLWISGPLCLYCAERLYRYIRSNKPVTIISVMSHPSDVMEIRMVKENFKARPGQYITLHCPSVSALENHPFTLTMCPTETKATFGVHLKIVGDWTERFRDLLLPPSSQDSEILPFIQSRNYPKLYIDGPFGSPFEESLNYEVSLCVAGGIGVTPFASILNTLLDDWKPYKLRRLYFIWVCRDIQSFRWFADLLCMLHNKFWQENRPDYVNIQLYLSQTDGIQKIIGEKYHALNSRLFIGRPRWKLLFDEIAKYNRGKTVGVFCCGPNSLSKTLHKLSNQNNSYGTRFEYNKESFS
T2 sequence (P13498 2-195 partner limits assumed): T1 sequence (P13498 2-195 partner limits assumed)
Outline: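 NOX4-p22 membranes from transfected HEK293 EBNA-1 cells, compound 100 μM, 10 min preincubation at 4 °C in PBS. Amplex Red: 100 μg membranes, 12.5 μM Amplex Red, 0.02 U/ml HRP, 40 μM FAD, started with 40 μM NADPH, ex 572/em 583 nm. CBA: 50 μg membranes, 20 μM FAD, then 200 μM coumarin boronic acid and 50 μM NADPH, ex 320/em 430 nm.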

[1] = tested on: C-terminal mutant dehydrogenase domain of bacterial NOX5; assay: NADPH-depletion assay on C-terminal mutant NOX5 dehydrogenase domain; format: biochemical, Cylindrospermum stagnale; settings: 100 μM inhibitor, C-terminal (PWLEL) low-activity mutant
[2] = tested on: C668S mutant of the NOX5 dehydrogenase domain; assay: Enzymatic assay on C668S mutant NOX5 dehydrogenase domain; format: biochemical, Cylindrospermum stagnale; settings: enzymatic assays
Outline: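 Purified strep-tagged C. stagnale NOX5 dehydrogenase domain (residues 413–693), C668S mutant, 1 μM in 50 mM Hepes pH 7.5 without added FAD. Run at 25 °C in a thermostatted spectrophotometer; rates followed as NADPH oxidation at 340 nm.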

Compound: c1ccc(Cn2nnc3c(Sc4nc5ccccc5o4)ncnc32)cc1 [VAS2870, 3-benzyl-7-(2-benzoxazolyl)thio-1,2,3-triazolo[4,5-d]pyrimidine]
- inhibition at 100 µM (human NOX2; read-out: inhibition of NOX2): 40 to 70%
- inhibition of NOX2 with long incubation (human NOX2; sufficiently long incubation times (Fig. 7B)): became significant
- inhibition of NOX4 (in words) (human NOX4; 100 μM compound, membranes): powerful NOX4 inhibitors
- inhibition at 100 µM (human NOX4; read-out: inhibition of NOX4): 40 to 70%
- inhibition of the mutant dehydrogenase [1]: 20–30%
- inhibition of the C668S mutant domain [2]: could not inhibit the mutant domain
